Source: ChEMBL document CHEMBL5154895, “Mechanistic Studies and In Vivo Efficacy of an Oxadiazole-Containing Antibiotic” (J Med Chem, 2022)
Values after ≈ are worked out from the molar mass of the structure shown.

How the values were obtained:
Staphylococcus aureus [1] = assay: Antibacterial activity against Staphylococcus aureus ATCC 25923 assessed as inhibition of bacterial growth incubated for 18 to 20 hrs by broth microdilution method; type: functional; settings: time 18-20 hrs
Procedure, shortened: (§1)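 Broth microdilution per CLSI. Inoculum at 0.5 McFarland, diluted in cation-adjusted Mueller Hinton broth to about 5 × 10^5 CFU/mL. Serial compound dilutions incubated aerobically at 37° C for 18–20 hours. MIC taken as the lowest concentration completely inhibiting visible growth.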

Staphylococcus aureus [2] = assay: Antibacterial activity against Staphylococcus aureus MRSA ATCC 33592 assessed as inhibition of bacterial growth incubated for 18 to 20 hrs by broth microdilution method; type: functional; settings: time 18-20 hrs; procedure, shortened: as §1
[3] = Toxicity in Balb/c mouse infected with methicillin-resistant Staphylococcus aureus USA300 assessed as chronic inflammatory response at 25 mg/kg, ip administered 2 days post infection twice daily and measured after 5 days post compound treatment by H and E staining based histopathological analysis; type: organism-based; settings: in vivo, 120 h, time 5 day
[4] = Toxicity in Balb/c mouse infected with methicillin-resistant Staphylococcus aureus USA300 assessed as necrosis at 25 mg/kg, ip administered 2 days post infection twice daily and measured after 5 days post compound treatment by H and E staining based histopathological analysis; type: organism-based; settings: in vivo, 120 h, time 5 day
[5] = Toxicity in Balb/c mouse infected with methicillin-resistant Staphylococcus aureus USA300 assessed as hemorrhage at 25 mg/kg, ip administered 2 days post infection twice daily and measured after 5 days post compound treatment by H and E staining based histopathological analysis; type: organism-based; settings: in vivo, 120 h, time 5 day
[6] = In vivo antibacterial activity against methicillin-resistant Staphylococcus aureus USA300 infected Balb/c mouse model assessed as reduction in bacterial infection in skin wounds at 25 mg/kg , ip administered 2 days post infection once daily and measured after 5 days post compound treatment by histopathological analysis; design: scale not given: the % may be the effect or the level left; settings: time 5 day
[7] = Toxicity in Balb/c mouse infected with methicillin-resistant Staphylococcus aureus USA300 assessed as hemorrhage administered topically twice daily 2 days post infection and measured after 5 days post compound treatment by H and E staining based histopathological analysis; settings: in vivo, topical_or_ocular, 120 h, time 5 day
Procedure, shortened: (§2)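 MRSA USA300-infected punch wounds in mice, n=5. Topical 2% agent or petroleum jelly vehicle twice daily from day 2 for 5 days. The left wound was formalin-fixed, cut into 4-μm sections and H&E-stained. Whole slides were scanned and assessed by a board-certified veterinary pathologist for necrosis, inflammation, haemorrhage and related features.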

[8] = Toxicity in Balb/c mouse infected with methicillin-resistant Staphylococcus aureus USA300 assessed as necrosis administered topically twice daily 2 days post infection and measured after 5 days post compound treatment by H and E staining based histopathological analysis; settings: in vivo, topical_or_ocular, 120 h, time 5 day; procedure, shortened: as §2
[9] = Toxicity in Balb/c mouse infected with methicillin-resistant Staphylococcus aureus USA300 assessed as chronic inflammatory response administered topically twice daily 2 days post infection and measured after 5 days post compound treatment by H and E staining based histopathological analysis; settings: in vivo, topical_or_ocular, 120 h, time 5 day; procedure, shortened: as §2
[10] = In vivo antibacterial activity against methicillin-resistant Staphylococcus aureus USA300 infected in Balb/c mouse model assessed as reduction in bacterial infection in skin wounds administered topically twice daily 2 days post infection and measured after 5 days post compound treatment by CFU counting; design: scale not given: the % may be the effect or the level left; settings: time 5 day

| SMILES | MIC (Staphylococcus aureus [1]) [µg/mL] | MIC (Staphylococcus aureus [2]) [µg/mL] | other results |
| --- | --- | --- | --- |
| CC1CCCN(S(=O)(=O)c2ccc(C(=O)Nc3nnc(-c4ccc(C(F)(F)F)cc4)o3)cc2)C1 (stereo unspecified) | 2 (≈ 4.04 µM) | 2 (≈ 4.04 µM) | – |
| O=C(Nc1nnc(-c2ccc(C(F)(F)F)cc2)o1)c1ccc(S(=O)(=O)N2CCCC2)cc1 | 2 (≈ 4.29 µM) | 2 (≈ 4.29 µM) | – |
| CCC[C@@H]1C[C@@H](C(=O)N[C@@H]([C@H]2O[C@H](SC)[C@H](O)[C@@H](O)[C@H]2O)[C@H](C)Cl)N(C)C1 [CLINDAMYCIN] | – | – | Activity [3]: Toxic; Activity [4]: Toxic; Activity [5]: Toxic; Activity [6]: 93.4% |
| O=C(Nc1nnc(-c2ccc(C(F)(F)F)cc2)o1)c1ccc(S(=O)(=O)NC2CC2)cc1 | 4 (≈ 8.84 µM) | 4 (≈ 8.84 µM) | – |
| C/C(=C\C(=O)OCCCCCCCCC(=O)O)C[C@@H]1OC[C@H](C[C@@H]2O[C@H]2[C@@H](C)[C@H](C)O)[C@@H](O)[C@H]1O [MUPIROCIN] | – | – | Activity [7]: Toxic; Activity [8]: Toxic; Activity [9]: Toxic; Activity [10]: 98.8% |
| C[C@@H]1C[C@H](C)CN(S(=O)(=O)c2ccc(C(=O)N(C)c3nnc(-c4ccc(C(F)(F)F)cc4)o3)cc2)C1 | > 64 | > 64 | – |
| O=C(Nc1nnc(-c2ccc(C(F)(F)F)cc2)o1)c1ccc(S(=O)(=O)N2C[C@@H]3CC[C@H]2C3)cc1 | 2 (≈ 4.06 µM) | 2 (≈ 4.06 µM) | – |

More lines, in order of falling MIC (Staphylococcus aureus [1]), values ahead:

| MIC (Staphylococcus aureus [1]) [µg/mL] | MIC (Staphylococcus aureus [2]) [µg/mL] | SMILES | other results |
| --- | --- | --- | --- |
| 16 (≈ 36.3 µM) | 16 (≈ 36.3 µM) | CN(C)S(=O)(=O)c1ccc(C(=O)Nc2nnc(-c3ccc(C(F)(F)F)cc3)o2)cc1 | – |
| 2 (≈ 4.16 µM) | 2 (≈ 4.16 µM) | O=C(Nc1nnc(-c2ccc(C(F)(F)F)cc2)o1)c1ccc(S(=O)(=O)N2CCCCC2)cc1 | – |
| 2 (≈ 4.04 µM) | 2 (≈ 4.04 µM) | CC1CCCCN1S(=O)(=O)c1ccc(C(=O)Nc2nnc(-c3ccc(C(F)(F)F)cc3)o2)cc1 (stereo unspecified) | – |
| 1 (≈ 2.02 µM) | 1 (≈ 2.02 µM) | CC1CCN(S(=O)(=O)c2ccc(C(=O)Nc3nnc(-c4ccc(C(F)(F)F)cc4)o3)cc2)CC1 | – |
